Each structure is given as a SMILES string.

Assay [1] concerns Mus musculus. In words: Inhibitory activity against tremorine-induced tremors, after 5 hour of peroral administration in mouse at dose 7.5 mg/kg. The format is functional. The conditions noted are these: route oral. Summed up: (§1)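 Male mice fasted overnight, dosed orally with arabic gum suspension (10 mL/kg) 1 or 5 h before test, vehicle controls included. Tremorine 20 mg/kg ip given 1 h after compounds; central (tremor) and peripheral (salivation) parasympathetic signs recorded. ED50 = dose protecting 50% of animals, by probit analysis.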

Assay [2] has as its system dog (Canis familiaris). Put plainly: Antagonistic activity against apomorphine-induced emesis, after 5 hour of peroral administration in dogs. To be noted: Canis lupus familiaris, po.
Assay [3] has as its system Mus musculus. Put plainly: Inhibitory activity against tremorine-induced tremors, after 1 hour of peroral administration in mouse at dose 7.5 mg/kg. To be noted: route oral. The class given is functional. In short, it runs like this: as §1
In assay [4] the test system is Mus musculus. Put plainly: Anticonvulsant activity against pentylenetetrazole-induced convulsions, after 1 hour of peroral administration in mouse at a dose of 15 mg/kg. The format is functional. The conditions noted are these: route oral. In short, it runs like this: (§2)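 Compounds were dosed as bases suspended in arabic gum at 10 mL/kg orally, after an overnight fast, with vehicle controls. Protection meant no bilateral forepaw clonic seizures or head twitches (tryptamine), or no tonic hind-limb extension (the other two). ED50 is the dose protecting 50%, by probit analysis.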

Assay [5] has as its system Mus musculus. In words: Inhibition of spontaneous locomotor activity, after 5 hour of peroral administration in mouse. The format is functional. The conditions noted are these: po. Summed up: (§3)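 Mice in groups of five were dosed orally with gum arabic suspensions at 10 mL/kg after an overnight fast, with a vehicle control group. Locomotion was counted for 10 min in a photocell activity cage, in at least two groups per dose. ED50, by probit analysis, is the dose giving 50% inhibition against controls.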

Assay [6] is filed under the species Rattus norvegicus. In words: Body weight gain, after 2 hour of period of conditioned feeding in rats,. The class given is functional. In short, it runs like this: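 Female rats (250–280 g) were kept singly on a 22-h food deprivation schedule, with pellets 10–12 a.m. and water always available. After 30–40 days of training they were dosed 1 h before the 2-h feeding and weighed before and after it. Weight gain was expressed as a percentage of the two preceding control days. ED50 is the dose giving 50% reduction.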

Assay [7] has as its system Mus musculus. In words: Effect on skeletal muscle tone, after 1 hour of peroral administration in mouse at a dose of 100 mg/kg. The format is functional. To be noted: Muscle tissue, route oral. Summed up:
(§4)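 Male mice were placed for 1 h on a 60° inclined wire screen just after dosing and 4 h later. In a second test, trained mice hung by the forepaws from a horizontal 1.8 mm wire 15 cm up; normal mice touch it with a hind paw within 2 s and stay ≥1 min. ED50 is the dose making 50% fall. Dosing was oral in gum arabic suspension at 10 mL/kg after an overnight fast.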

For assay [8], the system named is Mus musculus. In words: Anticonvulsant activity against pentylenetetrazole-induced convulsions, after 1 hour of peroral administration in mouse at a dose of 40 mg/kg. The class given is functional. To be noted: route oral. In short, it runs like this: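 Male mice dosed orally (arabic gum, 10 mL/kg) 1 or 5 h before challenge with tryptamine 100 mg/kg iv, pentylenetetrazol 110 mg/kg ip, or maximal electroshock. Protection means no bilateral forepaw clonic seizures and head twitches (tryptamine) or no tonic hind-limb extension (others). ED50 protects 50% of mice.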

Assay [9] deals with Mus musculus. Put plainly: Effect on skeletal muscle tone, after 5 hour of peroral administration in mouse at a dose of 100 mg/kg. The class given is functional. To be noted: Muscle tissue, route oral. Summed up: as §4
The subject of assay [10] is Mus musculus. Put plainly: Activity of inclined screen in mouse, after 5 hour of peroral administration in mouse at a dose of 60 mg/kg. The class given is functional. To be noted: route oral. In short, it runs like this:
(§5)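 Male mice dosed orally (arabic gum suspension, 10 mL/kg, fasted overnight) 1 or 5 h before testing. Placed for 1 h on a wire screen bent at 60° to the horizontal. Ataxic or miorelaxed mice slide off. ED50 is the dose at which 50% of mice fall, by probit analysis. Ten animals per dose, with vehicle controls.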

Assay [11] concerns Mus musculus. In words: Inhibition of spontaneous motor activity after 5 hour of peroral administration in mouse. The format is functional. The conditions noted are these: po. Summed up:
as §3

The test system of assay [12] is Mus musculus. Put plainly: Inhibitory activity against tremorine-induced tremors, after 1 hour of peroral administration in mouse at dose 20 mg/kg. To be noted: route oral. The class given is functional. In short, it runs like this: as §1
Assay [13] deals with dog (Canis familiaris). In words: Antagonistic activity against apomorphine-induced emesis, after 5 hour of peroral administration in dogs. To be noted: Canis lupus familiaris, po. The source holds these as a separate data set.
In assay [14] the test system is Mus musculus. Put plainly: Anticonvulsant activity against pentylenetetrazole-induced convulsions, after 1 hour of peroral administration in mouse at a dose of 20 mg/kg. The conditions noted are these: route oral. The class given is functional. Summed up: as §2
The subject of assay [15] is Mus musculus. Put plainly: Effect on skeletal muscle tone, after 1 hour of peroral administration in mouse at a dose of 200 mg/kg. To be noted: Muscle tissue, route oral. The format is functional. In short, it runs like this:
as §4

Assay [16] concerns Mus musculus. Put plainly: Activity of inclined screen in mouse, after 1 hour of peroral administration in mouse at a dose of 100 mg/kg. The class given is functional. The conditions noted are these: route oral. Summed up:
as §5

Assay [17] has as its system Mus musculus. Put plainly: Potentiation against pentobarbital-induced sleeping, after 1 hour of peroral administration in mouse at a dose of 100 mg/kg. The format is functional. To be noted: route oral. In short, it runs like this: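 Female mice fasted overnight, dosed orally 1 or 5 h beforehand as arabic gum suspension, 10 mL/kg, with vehicle controls. Subhypnotic pentobarbital 10 mg/kg iv; 3 min later placed on back, effect scored as complete loss of righting reflex for at least 15 s. ED50 = dose producing this in 50% of mice, probit analysis.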

The test system of assay [18] is Rattus norvegicus. In words: Inhibitory activity against norepinephrine-induced lethality, after 1 hour of peroral administration in rat at a dose of 40 mg/kg. The class given is functional. The conditions noted are these: route oral. In short, it runs like this: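 Rats (80–90 g) dosed orally (arabic gum, 10 mL/kg) 1 or 5 h before norepinephrine 0.5 mg/kg iv, which kills unprotected rats within 30 min. ED50 is the dose protecting 50% of rats from lethality, by probit analysis.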

The test system of assay [19] is Mus musculus. Put plainly: Anticonvulsant activity against electroshock-induced convulsions, after 1 hour of peroral administration in mouse at a dose of 100 mg/kg. The format is functional. To be noted: route oral. In short, it runs like this:
as §2

For assay [20], the system named is Mus musculus. Put plainly: Anticonvulsant activity against tryptamine-induced convulsions, after 1 hour of peroral administration in mouse at a dose of 40 mg/kg. The format is functional. To be noted: route oral. In short, it runs like this: as §2
Assay [21] concerns Mus musculus. In words: Anticonvulsant activity against pentylenetetrazole-induced convulsions, after 1 hour of peroral administration in mouse at a dose of 100 mg/kg. The format is functional. The conditions noted are these: route oral. In short, it runs like this:
as §2

In assay [22] the test system is Mus musculus. Put plainly: Anticonvulsant activity against pentylenetetrazole-induced convulsions, after 5 hour of peroral administration in mouse at a dose of 100 mg/kg. The class given is functional. The conditions noted are these: route oral. Summed up:
as §2

In assay [23] the test system is Mus musculus. In words: Activity of inclined screen in mouse, after 5 hour of peroral administration in mouse at dose of 100 mg/kg. The class given is functional. The conditions noted are these: route oral. Summed up:
as §5

The test system of assay [24] is Mus musculus. In words: Anticonvulsant activity against pentylenetetrazole-induced convulsions, after 5 hour of peroral administration in mouse at dose of 100 mg/kg. The format is functional. To be noted: route oral. Summed up: as §2
In assay [25] the test system is Mus musculus. Put plainly: Anticonvulsant activity against tryptamine-induced convulsions, after 5 hour of peroral administration in mouse at dose of 40 mg/kg. The class given is functional. To be noted: route oral. Summed up:
as §2

In assay [26] the test system is Mus musculus. In words: Inhibitory activity against tremorine-induced tremors, after 1 hour of peroral administration in mouse at dose of 60 mg/kg. The format is functional. The conditions noted are these: route oral. In short, it runs like this: as §1
Assay [27] deals with Mus musculus. Put plainly: Inhibitory activity against tremorine-induced tremors, after 5 hour of peroral administration in mouse at dose of 60 mg/kg. The class given is functional. To be noted: route oral. Summed up:
as §1

For assay [28], the system named is Mus musculus. In words: Inhibitory activity against tremorine-induced salivation, after 1 hour of peroral administration in mouse at dose of 60 mg/kg. The conditions noted are these: route oral. The format is functional. In short, it runs like this: as §1
Assay [29] deals with Mus musculus. In words: Anticonvulsant activity against electroshock-induced convulsions, after 1 hour of peroral administration in mouse at dose of 100 mg/kg. The class given is functional. To be noted: route oral. In short, it runs like this:
as §2

Assay [30] deals with Mus musculus. Put plainly: Effect on skeletal muscle tone, after 1 hour of peroral administration in mouse at dose of 200 mg/kg. The conditions noted are these: Muscle tissue, route oral. The class given is functional. In short, it runs like this:
as §4

Assay [31] concerns Mus musculus. Put plainly: Contractile activity in skeletal muscles, after 1 hour of peroral administration in mouse at dose of 0 mg/kg. The format is functional. The conditions noted are these: Muscle tissue, route oral. In short, it runs like this: as §4

Consider `CN(C)CCCN1c2ccccc2Sc2ccc(Cl)cc21` [CHLORPROMAZINE], for which the inhibition in vivo (usually the relative decrease from the control value, in per cent) at 7.5 mg/kg with Mus musculus [1] amounted to 15%; in the assay on Mus musculus [3] it was 0%. Further, the ED50 with dog (Canis familiaris) [2] stood at 7.5 mg/kg; in the assay on Mus musculus [5], 4.8 mg/kg. Also, the inhibition in vivo at 15 mg/kg with Mus musculus [4] was 0%.

For `COc1ccccc1N1CCN(CCCC(=O)c2ccc(F)cc2)CC1` [FLUANISONE], the ED50 in the assay listed under Rattus norvegicus [6] was 6 mg/kg; in the assay on Mus musculus [11], 15.7 mg/kg. In addition, the results for the inhibition in vivo at 100 mg/kg in the assay on Mus musculus [7] and in the assay on Mus musculus [9] were 30% and 0%, respectively. In the assay on Mus musculus [8], this compound came in with an inhibition in vivo at 40 mg/kg of 0%. The compound further yielded an inhibition in vivo at 60 mg/kg with Mus musculus [10] of 0%.

For the compound `O=C(CCCN1CCC(O)(c2ccc(Cl)cc2)CC1)c1ccc(F)cc1` [HALOPERIDOL], the inhibition in vivo at 20 mg/kg with Mus musculus [12] and in the assay on Mus musculus [14] was 0% in each case. In the assay with dog (Canis familiaris) [13], this compound registered an ED50 of 0.04 mg/kg.

`O=c1[nH]c(-c2ccc(F)cc2)c(CCN2CCN(c3cc(Cl)cc(Cl)c3)CC2)o1` [LODIPERONE] returned an inhibition in vivo at 200 mg/kg in the assay on Mus musculus [15] of 10%. Further, the inhibition in vivo at 100 mg/kg with Mus musculus [16] is 0%; in the assay on Mus musculus [17], 30%; with Mus musculus [19] it was 0%; in the assay on Mus musculus [21], 0%; in the assay with Mus musculus [22], 0%. Further, the inhibition in vivo at 40 mg/kg with Rattus norvegicus [18] stood at 10%; in the assay with Mus musculus [20] it was 0%.

Take `COc1ccccc1N1CCN(CCc2oc(=O)[nH]c2-c2ccc(F)cc2)CC1` [ZOLOPERONE]: the inhibition in vivo at 100 mg/kg in the assay on Mus musculus [23], in the assay with Mus musculus [24] and in the assay on Mus musculus [29] was 0% throughout. This compound showed an inhibition in vivo at 40 mg/kg with Mus musculus [25] of 0%. The figures for the inhibition in vivo at 60 mg/kg in the assay on Mus musculus [26], in the assay on Mus musculus [27] and in the assay with Mus musculus [28] were 10%, 0% and 0%, respectively. This compound displayed an inhibition in vivo at 200 mg/kg with Mus musculus [30] of 0%. In the assay with Mus musculus [31], this compound gave an ED50 of 179 mg/kg.
